Measurements: ChEMBL document CHEMBL1122777, “Effect of tellurium position on the myocardial uptake of radioiodinated 18-iodotellura-17-octadecenoic acid analogues” (1984)

Tests used:
[1] = Ratio of heart to kidneys uptake after 60 min was determined in female Fischer rats after [125I]-labeled compound complexed with bovine serum albumin was injected intravenously; type: functional, Heart/Kidney
In short: (§1)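 Female Fischer 344 rats (food and water ad libitum) given the 125I-labelled fatty acid in 6% bovine albumin with 10% final ethanol, filtered, 0.5 mL into a lateral tail vein under ether anaesthesia. Four rats per time point. Tissue activity expressed as % injected dose/g against assayed injectate standards. Mean heart/tissue ratios were calculated from mean %ID/g values.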

Rattus norvegicus [2] = assay: Heart uptake after 30 min was determined in female Fischer rats after [125I]-labeled compound complexed with bovine serum albumin was injected intravenously; type: functional
In short: (§2)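 Female Fischer 344 rats (fed ad libitum) under ether anaesthesia received the ¹²⁵I fatty acid in a lateral tail vein. Dose was ~3.8–4.8 μCi per rat (sp act ~125–240 mCi/mmol), given in 0.5 mL 6% bovine albumin (final ethanol 10%) after filtration. Four rats per time point were used. Tissue radioactivity is % injected dose/g, mean with range, calculated against standards of the injected solution.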

[3] = Ratio of heart to lungs uptake after 120 min was determined in female Fischer rats after [125I]-labeled compound complexed with bovine serum albumin was injected intravenously; type: functional; in short: as §1
[4] = Ratio of heart to liver uptake after 60 min was determined in female Fischer rats after [125I]-labeled compound complexed with bovine serum albumin was injected intravenously; type: functional; in short: as §1
[5] = Ratio of heart to liver uptake after 240 min was determined in female Fischer rats after [125I]-labeled compound complexed with bovine serum albumin was injected intravenously; type: functional; in short: as §1
[6] = Ratio of heart to liver uptake after 5 min was determined in female Fischer rats after [125I]-labeled compound complexed with bovine serum albumin was injected intravenously; type: functional; in short: as §1
Rattus norvegicus [7] = assay: Heart uptake after 240 min was determined in female Fischer rats after [125I]-labeled compound complexed with bovine serum albumin was injected intravenously; type: functional; in short: as §2
[8] = Ratio of heart to kidneys uptake after 240 min was determined in female Fischer rats after [125I]-labeled compound complexed with bovine serum albumin was injected intravenously; type: functional, Heart/Kidney; in short: as §1
[9] = Ratio of heart to lungs uptake after 240 min was determined in female Fischer rats after [125I]-labeled compound complexed with bovine serum albumin was injected intravenously; type: functional; in short: as §1
[10] = Ratio of heart to blood uptake after 120 min was determined in female Fischer rats after [125I]-labeled compound complexed with bovine serum albumin was injected intravenously; type: functional; in short: as §1
[11] = Ratio of heart to blood uptake after 60 min was determined in female Fischer rats after [125I]-labeled compound complexed with bovine serum albumin was injected intravenously; type: functional; in short: as §1
Rattus norvegicus [12] = assay: Heart uptake after 120 min was determined in female Fischer rats after [125I]-labeled compound complexed with bovine serum albumin was injected intravenously; type: functional; in short: as §2
[13] = Ratio of heart to blood uptake after 30 min was determined in female Fischer rats after [125I]-labeled compound complexed with bovine serum albumin was injected intravenously; type: functional; in short: as §1
[14] = Ratio of heart to kidneys uptake after 120 min was determined in female Fischer rats after [125I]-labeled compound complexed with bovine serum albumin was injected intravenously; type: functional, Heart/Kidney; in short: as §1
[15] = Ratio of heart to blood uptake after 240 min was determined in female Fischer rats after [125I]-labeled compound complexed with bovine serum albumin was injected intravenously; type: functional; in short: as §1
[16] = Ratio of heart to kidneys uptake after 5 min was determined in female Fischer rats after [125I]-labeled compound complexed with bovine serum albumin was injected intravenously; type: functional, Heart/Kidney; in short: as §1
[17] = Ratio of heart to lungs uptake after 5 min was determined in female Fischer rats after [125I]-labeled compound complexed with bovine serum albumin was injected intravenously; type: functional; in short: as §1
[18] = Ratio of heart to liver uptake after 30 min was determined in female Fischer rats after [125I]-labeled compound complexed with bovine serum albumin was injected intravenously; type: functional; in short: as §1
Rattus norvegicus [19] = assay: Heart uptake after 60 min was determined in female Fischer rats after [125I]-labeled compound complexed with bovine serum albumin was injected intravenously; type: functional; in short: as §2
[20] = Ratio of heart to lungs uptake after 30 min was determined in female Fischer rats after [125I]-labeled compound complexed with bovine serum albumin was injected intravenously; type: functional; in short: as §1
Rattus norvegicus [21] = assay: Heart uptake after 5 min was determined in female Fischer rats after [125I]-labeled compound complexed with bovine serum albumin was injected intravenously; type: functional; in short: as §2
[22] = Ratio of heart to kidneys uptake after 30 min was determined in female Fischer rats after [125I]-labeled compound complexed with bovine serum albumin was injected intravenously; type: functional, Heart/Kidney; in short: as §1
[23] = Ratio of heart to liver uptake after 120 min was determined in female Fischer rats after [125I]-labeled compound complexed with bovine serum albumin was injected intravenously; type: functional; in short: as §1
[24] = Ratio of heart to blood uptake after 5 min was determined in female Fischer rats after [125I]-labeled compound complexed with bovine serum albumin was injected intravenously; type: functional; in short: as §1
[25] = Ratio of heart to lungs uptake after 60 min was determined in female Fischer rats after [125I]-labeled compound complexed with bovine serum albumin was injected intravenously; type: functional; in short: as §1
Rattus norvegicus [26] = assay: Uptake in lungs after 30 min was determined in female Fischer rats after [125I]-labeled compound complexed with bovine serum albumin was injected intravenously; type: functional
In short: (§3)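 Female Fischer 344 rats with free access to food and water. The 125I-labelled fatty acid (~3.8–4.8 μCi; sp act. ~125–240 mCi/mmol) was complexed with 6% bovine serum albumin (10% final ethanol), filtered, and 0.5 mL was injected via a lateral tail vein under ether anaesthesia. Four rats per time point. Values are mean % injected dose/g, calculated against injectate standards. Thyroid weight was taken as 7.5 mg/100 g body weight.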

Rattus norvegicus [27] = assay: Liver uptake after 60 min was determined in female Fischer rats after [125I]-labeled compound complexed with bovine serum albumin was injected intravenously; type: functional; in short: as §2
Rattus norvegicus [28] = assay: Uptake in lungs after 5 min was determined in female Fischer rats after [125I]-labeled compound complexed with bovine serum albumin was injected intravenously; type: functional; in short: as §3
Rattus norvegicus [29] = assay: Liver uptake after 5 min was determined in female Fischer rats after [125I]-labeled compound complexed with bovine serum albumin was injected intravenously; type: functional; in short: as §2
Rattus norvegicus [30] = assay: Blood uptake after 30 min was determined in female Fischer rats after [125I]-labeled compound complexed with bovine serum albumin was injected intravenously; type: functional; in short: as §2
Rattus norvegicus [31] = assay: Liver uptake after 1d was determined in female Fischer rats after [125I]-labeled compound complexed with bovine serum albumin was injected intravenously; type: functional; in short: as §2
Rattus norvegicus [32] = assay: Blood uptake after 5 min was determined in female Fischer rats after [125I]-labeled compound complexed with bovine serum albumin was injected intravenously; type: functional; in short: as §2
Rattus norvegicus [33] = assay: Blood uptake after 1d was determined in female Fischer rats after [125I]-labeled compound complexed with bovine serum albumin was injected intravenously; type: functional; in short: as §2
Rattus norvegicus [34] = assay: Heart uptake after 1d was determined in female Fischer rats after [125I]-labeled compound complexed with bovine serum albumin was injected intravenously; type: functional; in short: as §2
Rattus norvegicus [35] = assay: Blood uptake after 60 min was determined in female Fischer rats after [125I]-labeled compound complexed with bovine serum albumin was injected intravenously; type: functional; in short: as §2
Rattus norvegicus [36] = assay: Kidney uptake after 5 min was determined in female Fischer rats after [125I]-labeled compound complexed with bovine serum albumin was injected intravenously; type: functional; in short: as §2
Rattus norvegicus [37] = assay: Blood uptake after 4 hr was determined in female Fischer rats after [125I]-labeled compound complexed with bovine serum albumin was injected intravenously; type: functional; in short: as §2
Rattus norvegicus [38] = assay: Liver uptake after 30 min was determined in female Fischer rats after [125I]-labeled compound complexed with bovine serum albumin was injected intravenously; type: functional; in short: as §2
Rattus norvegicus [39] = assay: Liver uptake after 4 hr was determined in female Fischer rats after [125I]-labeled compound complexed with bovine serum albumin was injected intravenously; type: functional; in short: as §2
Rattus norvegicus [40] = assay: Uptake in lungs after 4 hr was determined in female Fischer rats after [125I]-labeled compound complexed with bovine serum albumin was injected intravenously; type: functional; in short: as §3
Rattus norvegicus [41] = assay: Uptake in lungs after 1 day was determined in female Fischer rats after [125I]-labeled compound complexed with bovine serum albumin was injected intravenously; type: functional; in short: as §3
Rattus norvegicus [42] = assay: Heart uptake after 4 hr was determined in female Fischer rats after [125I]-labeled compound complexed with bovine serum albumin was injected intravenously; type: functional; in short: as §2
Rattus norvegicus [43] = assay: Thyroid uptake after 5 min was determined in female Fischer rats after [125I]-labeled compound complexed with bovine serum albumin was injected intravenously; type: functional; in short: as §3
Rattus norvegicus [44] = assay: Uptake in lungs after 60 min was determined in female Fischer rats after [125I]-labeled compound complexed with bovine serum albumin was injected intravenously; type: functional; in short: as §3

**Q.** What does the source list for O=C(O)CCCCC[Te]CCCCCCCCC/C=C/I?
**A.** Ratio [1]: 3.1; Injected dose/g (Rattus norvegicus [2]): 2.78%; Ratio [3]: 2.9; Ratio [4]: 0.55; Ratio [5]: 0.54; Ratio [6]: 0.56; Injected dose/g (Rattus norvegicus [7]): 2.37%; Ratio [8]: 3.1; Ratio [9]: 2.8; Ratio [10]: 12; Ratio [11]: 13; Injected dose/g (Rattus norvegicus [12]): 2.86%; Ratio [13]: 13; Ratio [14]: 3.3; Ratio [15]: 8; Ratio [16]: 3.3; Ratio [17]: 2.7; Ratio [18]: 0.49; Injected dose/g (Rattus norvegicus [19]): 2.96%; Ratio [20]: 2.9; Injected dose/g (Rattus norvegicus [21]): 3.47%; Ratio [22]: 3.1; Ratio [23]: 0.59; Ratio [24]: 13; Ratio [25]: 2.9

**Q.** Which Ratio [1] does the source give for O=C(O)CCCCCCCCCCC[Te]CCC/C=C/I here?
**A.** 1.6

**Q.** And the Injected dose/g (Rattus norvegicus [2])?
**A.** 1.52%

**Q.** What about the Ratio [3] of the same compound?
**A.** 1.3

**Q.** And the Ratio [4]?
**A.** 0.41

**Q.** What about the Ratio [5] of the same compound?
**A.** 0.39

**Q.** And the Ratio [6]?
**A.** 0.17

**Q.** What about the Injected dose/g (Rattus norvegicus [7]) of the same compound?
**A.** 0.76%

**Q.** And the Ratio [8]?
**A.** 1.9

**Q.** What about the Ratio [9] of the same compound?
**A.** 1.1

**Q.** What about the Ratio [10] of the same compound?
**A.** 1.5

**Q.** What about the Ratio [11] of the same compound?
**A.** 2.6

**Q.** And the Injected dose/g (Rattus norvegicus [12])?
**A.** 1.03%

**Q.** And the Ratio [13]?
**A.** 2.5

**Q.** And the Ratio [14]?
**A.** 1.1

**Q.** And the Ratio [15]?
**A.** 1.2

**Q.** And the Ratio [16]?
**A.** 1.5

**Q.** What about the Ratio [17] of the same compound?
**A.** 1.6

**Q.** And the Ratio [18]?
**A.** 0.29

**Q.** What about the Injected dose/g (Rattus norvegicus [19]) of the same compound?
**A.** 1.81%

**Q.** And the Ratio [20]?
**A.** 1.7

**Q.** What about the Injected dose/g (Rattus norvegicus [21]) of the same compound?
**A.** 1.46%

**Q.** And the Ratio [22]?
**A.** 1.5

**Q.** What about the Ratio [23] of the same compound?
**A.** 0.42

**Q.** And the Ratio [24]?
**A.** 8

**Q.** And the Ratio [25]?
**A.** 1.6

**Q.** What does the source list for O=C(O)CCC[Te]CCCCCCCCCCC/C=C/I?
**A.** Ratio [1]: 3.7; Injected dose/g (Rattus norvegicus [2]): 4.64%; Ratio [3]: 3.6; Injected dose/g (Rattus norvegicus [26]): 1.54%; Ratio [4]: 0.59; Ratio [5]: 0.75; Injected dose/g (Rattus norvegicus [27]): 7.33%; Ratio [6]: 0.6; Injected dose/g (Rattus norvegicus [28]): 1.47%; Injected dose/g (Rattus norvegicus [29]): 6.56%; Injected dose/g (Rattus norvegicus [30]): 0.16%; Ratio [8]: 4.3; Injected dose/g (Rattus norvegicus [31]): 3.64%; Injected dose/g (Rattus norvegicus [32]): 0.11%; Ratio [9]: 3.9; Ratio [10]: 20; Injected dose/g (Rattus norvegicus [33]): 0.18%; Ratio [11]: 23; Injected dose/g (Rattus norvegicus [34]): 3.96%; Ratio [13]: 30; Ratio [14]: 4; Ratio [15]: 18; Injected dose/g (Rattus norvegicus [35]): 0.19%; Ratio [16]: 3.9; Injected dose/g (Rattus norvegicus [36]): 1.02%; Ratio [17]: 2.7; Injected dose/g (Rattus norvegicus [37]): 0.19%; Ratio [18]: 0.84; Injected dose/g (Rattus norvegicus [19]): 4.33%; Injected dose/g (Rattus norvegicus [38]): 5.53%; Injected dose/g (Rattus norvegicus [39]): 4.76%; Ratio [20]: 3; Injected dose/g (Rattus norvegicus [40]): 0.92%; Injected dose/g (Rattus norvegicus [41]): 0.71%; Injected dose/g (Rattus norvegicus [42]): 3.57%; Injected dose/g (Rattus norvegicus [43]): 6.03%; Injected dose/g (Rattus norvegicus [21]): 3.99%; Ratio [22]: 4.6; Ratio [23]: 0.74; Ratio [24]: 37; Injected dose/g (Rattus norvegicus [44]): 1.16%; Ratio [25]: 3.7
